This is an account of results in ChEMBL document CHEMBL2396643, “Discovery of a small molecular compound simultaneously targeting RXR and HADC: design, synthesis, molecular docking and bioassay” (Bioorg Med Chem Lett, 2013).

Experiment [1] addresses T1, Retinoic acid receptor RXR-alpha (Homo sapiens, UniProt P19793).
T1 sequence (P19793 whole entry): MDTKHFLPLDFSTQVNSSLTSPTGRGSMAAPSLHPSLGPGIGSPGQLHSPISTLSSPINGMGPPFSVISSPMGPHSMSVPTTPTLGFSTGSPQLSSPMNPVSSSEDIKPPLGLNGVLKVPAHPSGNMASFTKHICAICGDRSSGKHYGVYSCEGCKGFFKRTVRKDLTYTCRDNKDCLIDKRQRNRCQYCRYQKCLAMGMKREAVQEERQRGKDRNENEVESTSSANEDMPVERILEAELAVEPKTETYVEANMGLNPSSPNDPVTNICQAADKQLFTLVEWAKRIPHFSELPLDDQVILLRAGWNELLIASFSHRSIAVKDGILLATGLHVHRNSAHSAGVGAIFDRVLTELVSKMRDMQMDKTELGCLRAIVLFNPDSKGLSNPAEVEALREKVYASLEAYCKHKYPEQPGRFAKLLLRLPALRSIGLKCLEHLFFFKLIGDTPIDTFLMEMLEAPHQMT
Description: Transactivation of human RXRalpha transfected in human 293 cells after 48 hrs by dual-luciferase reporter gene assay. In kind it is cell-based, HEK293. On the technique in general: A reporter such as luciferase makes a cellular process visible.

A short description of experiment [2]: Cytotoxicity against human GBC-SD cells assessed as growth inhibition after 72 hrs by MTT assay. In kind it is functional, cell-based. On the technique in general: Formazan colour is commonly taken as a measure of viable cells.
The target of the next experiment is Histone deacetylase. Description: Inhibition of HDAC isolated from human HeLa cell nuclear extract after 30 mins by fluorescence assay. In kind it is protein assay.
Another experiment relates to A549/SAHA. Description: cells. The note with it: Homo sapiens, 48 h.
The test system of a further experiment is A549. Description: Cytotoxicity against human A549 cells assessed as growth inhibition after 72 hrs by MTT assay. In kind it is functional, cell-based. The note with it: A549, 72 h.
In experiment [3] the test system is KB. Description: Cytotoxicity against bexarotene-resistant human KB cells assessed as growth inhibition after 48 hrs by MTT assay. In kind it is functional, cell-based. A digest of the protocol:
(§1)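 Cells seeded at 3000 per well and exposed to diluted compounds, with bexarotene and SAHA as positive controls, for 48 h (drug-resistant cells) or 72 h (parental cells). Final DMSO 0.1%. Cell number determined by MTT dye per manufacturer instructions.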

For a further experiment, the system named is HGC-27. Description: Cytotoxicity against human HGC27 cells assessed as growth inhibition after 72 hrs by MTT assay. It is filed as functional, cell-based. The note with it: HGC-27, 72 h.
The target in experiment [4] is T2, Histone deacetylase (Homo sapiens) (UniProt Q13547+O15379+Q9UBN7+Q92769+Q9UQL6+Q8WUI4+Q9BY41+Q96DB2+P56524+Q9UKV0+Q969S8). Description: Inhibition of HDAC in human HL60 cells assessed as increase in p21 WAF1/CIP1 level after 48 hrs by Western blot analysis. It is filed as cell-based. The note with it: HL-60. The method in brief: (§2)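 About 1 × 10⁷ HL60 cells exposed to compound or SAHA for 48 h. Nuclear protein extracted, equal protein amounts resolved on 10–15% SDS–PAGE and blotted to PVDF. Probed for acetylated H3 and p21WAF1/CIP1, with histone H3 and β-actin as loading controls. ECL detection on X-ray film, densitometry relative to control.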

Experiment [5] deals with T2, Histone deacetylase (Homo sapiens). Description: Inhibition of HDAC in human HL60 cells assessed as increase in acetylated H3 level after 48 hrs by Western blot analysis. It is filed as cell-based. The following applies: HL-60. A digest of the protocol: as §2
Background: In western blotting, separated proteins are transferred to a membrane and probed.

A short description of experiment [6]: Cytotoxicity against human Hep3B cells assessed as growth inhibition after 72 hrs by MTT assay. It is filed as functional, cell-based, Hep 3B2.
The test system of experiment [7] is KB. Description: Cytotoxicity against human KB cells assessed as growth inhibition after 72 hrs by MTT assay. It is filed as functional, cell-based. The method in brief: as §1
Experiment [8] has as its target T2, Histone deacetylase (Homo sapiens). Description: Inhibition of HDAC in human HL60 cells using Boc-Lys(Ac)-pNA as substrate incubated for 24 hrs prior to substrate addition measured after 90 mins by fluorescence assay. It is filed as cell-based. The note with it: HL-60. A digest of the protocol:
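HL60 cells exposed to a range of compound concentrations or SAHA for 24 h, then lysed and protein measured by BCA. Lysates incubated with Boc-Lys(Ac)-pNA (10 mM) in HDAC assay buffer for 90 min at 37 °C. Lysine Developer added and incubated 30 min at 37 °C before plate-reader readout. Mean ± SD of three determinations.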

A further experiment relates to DU-145. Description: Cytotoxicity against human DU145 cells assessed as growth inhibition after 72 hrs by MTT assay. The note with it: DU-145, 72 h. It is filed as functional, cell-based. The method in brief: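 Seeded at 3000 cells/well and incubated with diluted compounds, with bexarotene and SAHA as positive controls, for 72 h. Final DMSO 0.1%. Remaining cells quantified with MTT dye per manufacturer instructions.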

In general, EC50 refers to the concentration that produces a half-maximal response. As usually defined, the IC50 is the concentration needed to halve the response being measured. For `C=C(c1ccc(C(=O)NO)cc1)c1cc2c(cc1C)C(C)(C)CCC2(C)C`, the EC50 in experiment [1] was determined as 0.0195 µM. The IC50 in [2] is 24.1 µM; against Histone deacetylase, 6.7 µM; in the experiment on A549/SAHA, 3.8 µM; with A549, 9.4 µM; in the experiment on KB [3], 16.8 µM; in the experiment with HGC-27, 8.6 µM. Moreover, the results for the IC50 (in experiment [6]; in the experiment with KB [7]; with DU-145) were 17.4 µM, 6.1 µM and 14.1 µM, respectively. Further, the inhibition entry in experiment [4], in [5] and in [8] was “Dose-dependent effect” each time.

Consider `C=C(c1ccc(C(=O)O)cc1)c1cc2c(cc1C)C(C)(C)CCC2(C)C` [BEXAROTENE], for which the IC50 in experiment [2] is 73.3 µM; in the experiment with KB [3], 46.3 µM; with HGC-27 it was 32.7 µM; in experiment [6], 192 µM; in the experiment on KB [7] it was 8.8 µM; in the experiment on DU-145, 61.6 µM.

For the compound `O=C(CCCCCCC(=O)Nc1ccccc1)NO` [VORINOSTAT], the IC50 with DU-145 was 27.2 µM.
